These results are taken from ChEMBL document CHEMBL1143315, “Investigation of ketone warheads as alternatives to the nitrile for preparation of potent and selective cathepsin K inhibitors” (Bioorg Med Chem Lett, 2009).

A value given as a limit tells only on which side of the number the result lay.

One series addresses Cathepsin K (Homo sapiens, UniProt P43235). Put plainly: Inhibition of humanized rabbit cathepsin K.
Series [1] is filed under the species Homo sapiens. Nature of the series: Selectivity ratio of IC50 for human cathepsin L to IC50 for humanized rabbit cathepsin K.
Series [2] is filed under the species Homo sapiens. Nature of the series: Selectivity ratio of IC50 for human cathepsin S to IC50 for humanized rabbit cathepsin K.
For series [3], the species on record is Homo sapiens. Nature of the series: Selectivity ratio of IC50 for human cathepsin B to IC50 for humanized rabbit cathepsin K.
Series [4] in a line: Half life in rat at 2 to 5 mg/kg, iv. More on the design: dose 2-5 mg/kg, route intravenous. Particulars: in vivo. The format is ADME, organism-based. The essentials: (§1)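 Rats were given a single IV dose of 2–5 mg/kg in 60% PEG 200. Half-life (t1/2) and clearance (Cl, mL/min/kg) were taken from the plasma profile. Where two distinct phases were seen, separate t1/2a and terminal t1/2b values were calculated.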

Series [5] is described as follows: Clearance in rat at 2 to 5 mg/kg, iv. The class given is ADME, organism-based. Also noted: dose 2-5 mg/kg, route intravenous. The note with it: in vivo. In outline: as §1
The nature of series [6]: Terminal half life in rat at 2 to 5 mg/kg, iv. The class given is ADME, organism-based. More on the design: dose 2-5 mg/kg, route intravenous. The note with it: in vivo, read-out: beta t1/2 (converted). The essentials: as §1
The species entered for another series is Rattus norvegicus. Nature of the series: Metabolic stability in rat hepatocytes assessed as compound remaining after 2 hrs.
The nature of series [7]: Primary phase half life in rat at 2 to 5 mg/kg, iv. More on the design: dose 2-5 mg/kg, route intravenous. The note with it: in vivo, read-out: alphat1/2 (converted). The format is ADME, organism-based. The essentials:
as §1

In turn, `CC(C)(F)C[C@H](N[C@@H](c1ccc(-c2ccc(S(C)(=O)=O)cc2)cc1)C(F)(F)F)C(=O)NC1CCN(c2ccccc2)CC1=O` (stereo not given in full) showed a half-maximal inhibitory concentration (IC50) on Cathepsin K of 8.3 nM. Also, the values for the Ratio IC50 in the series listed under Homo sapiens [1], in the series filed under Homo sapiens [2] and in the series listed under Homo sapiens [3] were 101, 8 and 2, respectively.
Regarding `COC(=O)NCC(=O)CNC(=O)[C@H](CC(C)(C)F)N[C@@H](c1ccc(-c2ccc(S(C)(=O)=O)cc2)cc1)C(F)(F)F`, the half-life in series [4] was 1.1 h. Moreover, the clearance in series [5] was 17 mL/min/kg. On Cathepsin K, this molecule showed an IC50 of 45 nM. In addition, the Ratio IC50 in the series filed under Homo sapiens [1] is 152; in the series listed under Homo sapiens [2], 38; in the series listed under Homo sapiens [3], 148.
In the case of `CC(C)(F)C[C@H](N[C@@H](c1ccc(-c2ccc(S(C)(=O)=O)cc2)cc1)C(F)(F)F)C(=O)NC1CCCN(S(=O)(=O)c2ccccn2)CC1=O` (stereo in doubt; 11) [listing 1 of 2 here], on Cathepsin K, the IC50 worked out at 1.8 nM.
In turn, `CC(C)(F)C[C@H](N[C@@H](c1ccc(-c2ccc(S(C)(=O)=O)cc2)cc1)C(F)(F)F)C(=O)NC1CCCN(S(=O)(=O)c2ccccn2)CC1=O` (stereo in doubt; 10) [listing 1 of 2 here] showed an IC50 at Cathepsin K of 10 nM.
On to `CC(C)(F)C[C@H](N[C@@H](c1ccc(-c2ccc(S(C)(=O)=O)cc2)cc1)C(F)(F)F)C(=O)NC1CN(S(=O)(=O)c2ccccn2)CC1=O` (stereo not given in full), for which the half-life in series [4] is 1.3 h. The molecule also came in with a clearance in series [5] of 43 mL/min/kg. On Cathepsin K, half-maximal inhibition (IC50) was put at 85 nM.
As for `CC(C)(F)C[C@H](N[C@@H](c1ccc(-c2ccc(S(C)(=O)=O)cc2)cc1)C(F)(F)F)C(=O)NC1CN(C(N)=O)CC1=O` (stereo not given in full), on Cathepsin K, the IC50 was 7.3 nM. The Ratio IC50 was 40 in the series listed under Homo sapiens [1], 104 in the series filed under Homo sapiens [2] and 355 in the series listed under Homo sapiens [3].
Regarding `CC(C)(F)C[C@H](N[C@@H](c1ccc(-c2ccc(S(C)(=O)=O)cc2)cc1)C(F)(F)F)C(=O)NC1CCCNCC1=O` (stereo not given in full), the 50% inhibitory concentration (IC50) at Cathepsin K was found to be 33 nM. Also, the Ratio IC50 in the series filed under Homo sapiens [1] stood at 236; in the series filed under Homo sapiens [2], 179; in the series filed under Homo sapiens [3] it was 303.
`CC(C)(F)C[C@H](N[C@@H](c1ccc(-c2ccc(S(C)(=O)=O)cc2)cc1)C(F)(F)F)C(=O)NC1CCCN(S(=O)(=O)Cc2ccccc2)CC1=O` (stereo not given in full) had a 50% inhibitory concentration (IC50) on Cathepsin K of 159 nM. Further, the Ratio IC50 in the series filed under Homo sapiens [1] was greater than 63; in the series listed under Homo sapiens [2], 8; in the series filed under Homo sapiens [3], 50.
In the same order, the values of `CCOC(=O)N1CCCC(NC(=O)[C@H](CC(C)(C)F)N[C@@H](c2ccc(-c3ccc(S(C)(=O)=O)cc3)cc2)C(F)(F)F)C(=O)C1` (stereo not given in full) are 54 nM, greater than 185, 46 and greater than 185.
For `CC(C)(F)C[C@H](N[C@@H](c1ccc(-c2ccc(S(C)(=O)=O)cc2)cc1)C(F)(F)F)C(=O)NC1CN(S(C)(=O)=O)CC1=O` (stereo not given in full) the same measures were 27 nM, 158, 313 and 370.
For `CC(C)(F)C[C@H](N[C@@H](c1ccc(-c2ccc(S(C)(=O)=O)cc2)cc1)C(F)(F)F)C(=O)NC1CN(C(=O)NS(=O)(=O)c2ccccc2)CC1=O` (stereo not given in full) the same measures were 68 nM, greater than 147, greater than 6 and 9.
For the molecule `CC(C)(F)C[C@H](N[C@@H](c1ccc(-c2ccc(S(C)(=O)=O)cc2)cc1)C(F)(F)F)C(=O)NC1CCCN(S(=O)(=O)c2ccccn2)CC1=O` (stereo in doubt; 10) [listing 2 of 2 here], the values for the Ratio IC50 in the series listed under Homo sapiens [1], in the series filed under Homo sapiens [2] and in the series filed under Homo sapiens [3] were greater than 1000, 54 and greater than 1000, respectively.
Turning to `CC(C)(F)C[C@H](N[C@@H](c1ccc(-c2ccc(S(C)(=O)=O)cc2)cc1)C(F)(F)F)C(=O)NC1CCCN(S(=O)(=O)c2ccccn2)CC1=O` (stereo in doubt; 9) [listing 1 of 2 here], the Ratio IC50 in the series listed under Homo sapiens [1] was 939; in the series filed under Homo sapiens [2], 45; in the series listed under Homo sapiens [3], greater than 1000.
`CC(C)(F)C[C@H](N[C@@H](c1ccc(-c2ccc(S(C)(=O)=O)cc2)cc1)C(F)(F)F)C(=O)NC1CN(C(=O)c2ccccc2)CC1=O` (stereo not given in full) returned an IC50 at Cathepsin K of 2.9 nM. Moreover, the Ratio IC50 in the series filed under Homo sapiens [1] came to 197; in the series listed under Homo sapiens [2] it was 14; in the series filed under Homo sapiens [3], 188.
`CCOC(=O)N1CC(=O)C(NC(=O)[C@H](CC(C)(C)F)N[C@@H](c2ccc(-c3ccc(S(C)(=O)=O)cc3)cc2)C(F)(F)F)C1` (stereo not given in full) had a half-life in series [4] of 2.1 h. The clearance in series [5] amounted to 53 mL/min/kg. At Cathepsin K, this molecule displayed an IC50 of 1.6 nM.
For the molecule `CC(C)(F)C[C@H](N[C@@H](c1ccc(-c2ccc(S(C)(=O)=O)cc2)cc1)C(F)(F)F)C(=O)NC1CCN(S(=O)(=O)c2ccccn2)CC1=O` (stereo not given in full), the half-life in series [4] is 0.6 h. This molecule showed a clearance in series [5] of 24 mL/min/kg. The molecule also yielded a half-maximal inhibitory concentration (IC50) at Cathepsin K of 5.7 nM. Further, the Ratio IC50 worked out at 621 in the series filed under Homo sapiens [1], 22 in the series filed under Homo sapiens [2] and 232 in the series filed under Homo sapiens [3].
`CCOC(=O)N1CCC(NC(=O)[C@H](CC(C)(C)F)N[C@@H](c2ccc(-c3ccc(S(C)(=O)=O)cc3)cc2)C(F)(F)F)C(=O)C1` (stereo not given in full): the midpoint of inhibition against Cathepsin K, the IC50, lay at 9 nM. The Ratio IC50 in the series filed under Homo sapiens [1] is greater than 1000; in the series listed under Homo sapiens [2] it was 10; in the series filed under Homo sapiens [3] it was 364.
Turning to `CC(C)(F)C[C@H](N[C@@H](c1ccc(-c2ccc(S(C)(=O)=O)cc2)cc1)C(F)(F)F)C(=O)NC1CCCN(S(=O)(=O)c2cccc[n+]2[O-])CC1=O` (stereo not given in full), the concentration for half-maximal inhibition (IC50) against Cathepsin K is 2.6 nM. Moreover, the Ratio IC50 is 984 in the series listed under Homo sapiens [1], 33 in the series listed under Homo sapiens [2] and greater than 1000 in the series listed under Homo sapiens [3].
Regarding `CC(C)(F)C[C@H](N[C@@H](c1ccc(-c2ccc(S(C)(=O)=O)cc2)cc1)C(F)(F)F)C(=O)NC1CCCN(S(=O)(=O)c2ccccn2)CC1=O` (stereo in doubt; 11) [listing 2 of 2 here], the Ratio IC50 is 681 in the series filed under Homo sapiens [1], 35 in the series listed under Homo sapiens [2] and greater than 1000 in the series filed under Homo sapiens [3].
`CC(C)(F)C[C@H](N[C@@H](c1ccc(-c2ccc(S(C)(=O)=O)cc2)cc1)C(F)(F)F)C(=O)NC1CN(C(=O)OC(C)(C)C)CC1=O` (stereo not given in full): 3.9 nM corresponded to half-maximal inhibition on Cathepsin K (IC50). In addition, the Ratio IC50 came out at 403 in the series listed under Homo sapiens [1], 29 in the series filed under Homo sapiens [2] and 27 in the series filed under Homo sapiens [3].
`CC(C)(F)C[C@H](N[C@@H](c1ccc(-c2ccc(S(C)(=O)=O)cc2)cc1)C(F)(F)F)C(=O)NC1(C#N)CC1` [ODANACATIB]: the half-life in series [4] was 6 h. The molecule further had a clearance in series [5] of 2 mL/min/kg. On Cathepsin K, this molecule gave an IC50 of 0.2 nM.
At Cathepsin K, `CC(C)(F)C[C@H](N[C@@H](c1ccc(-c2ccc(S(C)(=O)=O)cc2)cc1)C(F)(F)F)C(=O)NC1CN(C(=O)Nc2ccccc2)CC1=O` (stereo not given in full) returned an IC50 of 7.3 nM. The Ratio IC50 in the series listed under Homo sapiens [1] turned out to be 40; in the series filed under Homo sapiens [2], 104; in the series filed under Homo sapiens [3], 355.
For `CC(C)(F)C[C@H](N[C@@H](c1ccc(-c2ccc(S(C)(=O)=O)cc2)cc1)C(F)(F)F)C(=O)NC1CN(C(=O)NCc2ccccc2)CC1=O` (stereo not given in full) the same measures were 15 nM, 667, 36 and 53.
Consider `CC(C)(F)C[C@H](N[C@@H](c1ccc(-c2ccc(S(C)(=O)=O)cc2)cc1)C(F)(F)F)C(=O)NC1CCCN(S(=O)(=O)c2ccccn2)CC1=O` (stereo in doubt; 9) [listing 2 of 2 here], for which the half-life in series [6] is 11 h; in series [7], 0.6 h. In [5], this molecule displayed a clearance of 46 mL/min/kg. Further, the IC50 against Cathepsin K worked out at 2 nM. For the same molecule, in the series listed under Rattus norvegicus, the share remaining at 2 h was found to be 56%.
On to `COC(=O)N1CC(=O)C(NC(=O)[C@H](CC(C)(C)F)N[C@@H](c2ccc(-c3ccc(S(C)(=O)=O)cc3)cc2)C(F)(F)F)C1` (stereo not given in full), for which the half-life in [4] was 2.8 h. Further, the clearance in series [5] was found to be 40 mL/min/kg. The same molecule gave a half-maximal inhibitory concentration (IC50) against Cathepsin K of 4.3 nM.
For `CC(C)(F)C[C@H](N[C@@H](c1ccc(-c2ccc(S(C)(=O)=O)cc2)cc1)C(F)(F)F)C(=O)NC1CCCN(S(C)(=O)=O)CC1=O` (stereo not given in full), the IC50 against Cathepsin K is 16 nM. Moreover, the Ratio IC50 in the series filed under Homo sapiens [1] was 617; in the series listed under Homo sapiens [2], 114; in the series filed under Homo sapiens [3], greater than 1000.
In the same order, the values of `CC(C)(F)C[C@H](N[C@@H](c1ccc(-c2ccc(S(C)(=O)=O)cc2)cc1)C(F)(F)F)C(=O)NC1CNCC1=O` (stereo not given in full) are 9.8 nM, 16, 159 and 485.
As for `CC(C)(F)C[C@H](N[C@@H](c1ccc(-c2ccc(S(C)(=O)=O)cc2)cc1)C(F)(F)F)C(=O)NC1CCN(c2ccccc2S(C)(=O)=O)CC1=O` (stereo not given in full), on Cathepsin K, the half-inhibitory concentration (IC50) turned out to be 6.9 nM. Besides, the figures for the Ratio IC50 in the series filed under Homo sapiens [1], in the series listed under Homo sapiens [2] and in the series listed under Homo sapiens [3] were 91, 3.9 and 1, respectively.
In series [4], `CC(=O)N1CC(=O)C(NC(=O)[C@H](CC(C)(C)F)N[C@@H](c2ccc(-c3ccc(S(C)(=O)=O)cc3)cc2)C(F)(F)F)C1` (stereo not given in full) gave a half-life of 1.2 h. For the same molecule, in [5], the clearance worked out at 67 mL/min/kg. Moreover, the half-maximal inhibitory concentration (IC50) at Cathepsin K worked out at 4.2 nM. Besides, the Ratio IC50 in the series listed under Homo sapiens [1] was greater than 1000; in the series filed under Homo sapiens [2], 604; in the series listed under Homo sapiens [3], greater than 1000.

Broadly, the IC50 is the concentration that inhibits the measured activity by half. The low end stands for greater potency, the high end for weaker potency. By clearance is commonly meant the volume of plasma or blood freed of the substance per unit of time. Usually amount remaining stands for what is left of the initial amount, in per cent.
